Calls of active or inactive are those of the source. No cut-off for these calls is given here.
Assays:
Jurkat [1] = assay: Cytoprotective activity against FasL-induced necroptosis in human Jurkat cells assessed as increase in cell viability at 10 uM incubated for 1 hr followed by FasL stimulation measured after 20 hrs by Alamar blue assay; type: functional, cell-based
Procedure, shortened: (§1)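 Jurkat necroptosis induced with FasL (100 ng/mL, 20 h) together with Z-VAD (100 μM) or cycloheximide (5 μM). Test agents were run at 10 μM alongside a necroptosis inhibitor at 30 μM. Viability read by AlamarBlue; morphology examined by phase-contrast imaging.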

Jurkat [2] = assay: Cytoprotective activity against FasL-induced apoptosis in human Jurkat cells assessed as increase in cell viability at 10 uM incubated for 1 hr followed by FasL stimulation measured after 18 hrs by Alamar blue assay; type: functional, cell-based
Procedure, shortened: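 Jurkat cells exposed to FasL (100 ng/mL, 18 h) with or without test agent (10 μM) or Z-VAD (100 μM). Viability measured by AlamarBlue and morphology by phase-contrast imaging.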

H9c2 [3] = assay: Cytoprotective activity against TBHP-induced necrosis in rat H9c2 cells incubated for 4 hrs by LDH release assay; type: functional, cell-based; conditions: H9c2, 4 h
Procedure, shortened: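 Rat cardiomyoblast H9c2 cells treated with TBHP (300 μM) with or without test compound; necrotic cell death quantified by LDH release assay.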

Jurkat [4] = assay: Cytoprotective activity against Z-VAD-induced necroptosis in human Jurkat cells assessed as increase in cell viability at 10 uM incubated for 1 hr followed by Z-VAD stimulation by Alamar blue assay; type: functional, cell-based; procedure, shortened: as §1
HL-60 [5] = assay: Cytoprotective activity against Fas ligand-induced apoptosis in human HL60 cells assessed as increase in cell viability at 10 uM incubated for 1 hr followed by Fas ligand stimulation measured after 18 hrs by Alamar blue assay; type: functional, cell-based
Procedure, shortened: (§2)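 HL-60 cells given a death inducer with or without test agent (10 μM) or Z-VAD (100 μM). Inducers were actinomycin D 1 μM for 6 h, camptothecin 1 μM for 6 h, etoposide 100 μM for 4 h, FasL 100 ng/mL for 18 h, H2O2 100 μM for 3 h, and TBHP 30 μM for 3 h. Viability read by AlamarBlue.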

HL-60 [6] = assay: Cytoprotective activity against camptothecin-induced apoptosis in human HL60 cells assessed as increase in cell viability at 10 uM incubated for 1 hr followed by camptothecin stimulation measured after 6 hrs by Alamar blue assay; type: functional, cell-based; procedure, shortened: as §2
HL-60 [7] = assay: Cytoprotective activity against H2O2-induced necrosis in human HL60 cells assessed as increase in cell viability at 10 uM incubated for 1 hr followed by H2O2 stimulation measured after 4 hrs by Alamar blue assay; type: functional, cell-based
Procedure, shortened: (§3)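 HL-60 cells exposed to low-level H2O2 (30 μM, 4 h) with or without test agent (10 μM) or Z-VAD (100 μM). Viability read by AlamarBlue; morphology by phase-contrast imaging.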

[8] = Stability in rat liver S9 fraction at 5 uM after 30 mins by HPLC method; type: ADME, subcellular; conditions: s9, 0.5 h
HL-60 [9] = assay: Cytoprotective activity against H2O2-induced necrosis in human HL60 cells assessed as increase in cell viability at 10 uM incubated for 1 hr followed by H2O2 stimulation measured after 4 hrs by phase contrast microscopy; type: functional, cell-based; procedure, shortened: as §3
Jurkat [10] = assay: Cytoprotective activity against FasL-induced necroptosis in human Jurkat cells assessed as increase in cell viability at 10 uM incubated for 1 hr followed by FasL stimulation measured after 20 hrs by phase contrast microscopy; type: functional, cell-based; procedure, shortened: as §1
HL-60 [11] = assay: Cytoprotective activity against actinomycin D-induced apoptosis in human HL60 cells assessed as increase in cell viability at 10 uM incubated for 1 hr followed by actinomycin D stimulation measured after 6 hrs by Alamar blue assay; type: functional, cell-based; procedure, shortened: as §2
HL-60 [12] = assay: Cytoprotective activity against H2O2-induced necrosis in human HL60 cells assessed as increase in cell viability at 10 uM incubated for 1 hr followed by H2O2 stimulation measured after 4 hrs in presence of caspase inhibitor Z-VAD by Alamar blue assay; type: functional, cell-based; procedure, shortened: as §3
HL-60 [13] = assay: Cytoprotective activity against etoposide-induced apoptosis in human HL60 cells assessed as increase in cell viability at 10 uM incubated for 1 hr followed by etoposide stimulation measured after 4 hrs by Alamar blue assay; type: functional, cell-based; procedure, shortened: as §2
[14] = Solubility of the compound in water; type: physicochemical; conditions: buffer
HL-60 [15] = assay: Cytoprotective activity against TBHP-induced necrosis in human HL60 cells assessed as increase in cell viability at 10 uM incubated for 1 hr followed by TBHP stimulation measured after 3 hrs by Alamar blue assay; type: functional, cell-based; procedure, shortened: as §2
Jurkat [16] = assay: Cytoprotective activity against Z-VAD-induced necroptosis in human Jurkat cells assessed as increase in cell viability at 10 uM incubated for 1 hr followed by Z-VAD stimulation by phase contrast microscopy; type: functional, cell-based; procedure, shortened: as §1
HL-60 [17] = assay: Cytoprotective activity against H2O2-induced necrosis in human HL60 cells incubated for 1 hr followed by H2O2 stimulation by LDH release assay; type: functional, cell-based; conditions: HL-60, 1 h
Procedure, shortened: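 Necrosis of HL-60 cells induced by H2O2 and quantified as lactate dehydrogenase release from the cytosol; IC50 derived.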

Jurkat [18] = assay: Cytoprotective activity against CHX-induced necroptosis in human Jurkat cells assessed as increase in cell viability at 10 uM incubated for 1 hr followed by CHX stimulation by Alamar blue assay; type: functional, cell-based; procedure, shortened: as §1
HL-60 [19] = assay: Cytoprotective activity against H2O2-induced necrosis in human HL60 cells assessed as increase in cell viability at 10 uM incubated for 1 hr followed by H2O2 stimulation measured after 3 hrs by Alamar blue assay; type: functional, cell-based; procedure, shortened: as §2
HL-60 [20] = assay: Cytoprotective activity against H2O2-induced apoptosis in human HL60 cells assessed as increase in cell viability at 10 uM incubated for 1 hr followed by H2O2 stimulation measured after 4 hrs in presence of caspase inhibitor Z-VAD by Alamar blue assay; type: functional, cell-based; procedure, shortened: as §3
H9c2 [21] = assay: Cytotoxicity against rat H9c2 cells at 30 uM; type: cell-based; conditions: h9c2, 30 µM
HL-60 [22] = assay: Cytoprotective activity against H2O2-induced necrosis in human HL60 cells assessed as increase in cell viability at 10 uM incubated for 1 hr followed by H2O2 stimulation measured after 4 hrs in presence of caspase inhibitor Z-VAD by phase contrast microscopy; type: functional, cell-based; procedure, shortened: as §3
Jurkat [23] = assay: Cytoprotective activity against CHX-induced necroptosis in human Jurkat cells assessed as increase in cell viability at 10 uM incubated for 1 hr followed by CHX stimulation by phase contrast microscopy; type: functional, cell-based; procedure, shortened: as §1
HL-60 [24] = assay: Cytoprotective activity against H2O2-induced apoptosis in human HL60 cells assessed as increase in cell viability at 10 uM incubated for 1 hr followed by H2O2 stimulation measured after 4 hrs in presence of caspase inhibitor Z-VAD by phase contrast microscopy; type: functional, cell-based; procedure, shortened: as §3

Which results are given for `CCCCCNC1=C(c2cn(C)c3ccccc23)C(=O)N(C)C1=O`?
Activity (Jurkat [1]): inactive; Activity (Jurkat [2]): inactive; IC50 (H9c2 [3]): 3900 nM; Activity (Jurkat [4]): inactive; Activity (HL-60 [5]): inactive; Activity (HL-60 [6]): inactive; Activity (HL-60 [7]): Active; Stability [8]: Unstable; Activity (HL-60 [9]): Active; Activity (Jurkat [10]): inactive; Activity (HL-60 [11]): inactive; Activity (HL-60 [12]): Active; Activity (HL-60 [13]): inactive; solubility [14]: Insoluble; Activity (HL-60 [15]): Active; Activity (Jurkat [16]): inactive; IC50 (HL-60 [17]): 250 nM; Activity (Jurkat [18]): inactive; Activity (HL-60 [19]): Active; Activity (HL-60 [20]): Active; Activity (H9c2 [21]): Non-Toxic; Activity (HL-60 [22]): Active; Activity (Jurkat [23]): inactive; Activity (HL-60 [24]): Active

— ChEMBL document CHEMBL4251693, “Indolylmaleimide Derivative IM-17 Shows Cardioprotective Effects in Ischemia-Reperfusion Injury” (ACS Med Chem Lett, 2018)
